Article PMC2606940 (The Journal of General Physiology, 2009)
Numbering of substitutions follows the chain as printed. Where two headings read alike, the source gives them in different places.

Legend:
[1] = molecular target: T1, CLC-0 E166C/E127Q/K519E mutant (Torpedo marmorata, UniProt P21564, C212S/E127Q/E166C/K519E); type: cell-based; conditions: read-out: Apparent affinity (K1/2)
T1 sequence (P21564 1-805 E127Q/E166C/C212S/K519E): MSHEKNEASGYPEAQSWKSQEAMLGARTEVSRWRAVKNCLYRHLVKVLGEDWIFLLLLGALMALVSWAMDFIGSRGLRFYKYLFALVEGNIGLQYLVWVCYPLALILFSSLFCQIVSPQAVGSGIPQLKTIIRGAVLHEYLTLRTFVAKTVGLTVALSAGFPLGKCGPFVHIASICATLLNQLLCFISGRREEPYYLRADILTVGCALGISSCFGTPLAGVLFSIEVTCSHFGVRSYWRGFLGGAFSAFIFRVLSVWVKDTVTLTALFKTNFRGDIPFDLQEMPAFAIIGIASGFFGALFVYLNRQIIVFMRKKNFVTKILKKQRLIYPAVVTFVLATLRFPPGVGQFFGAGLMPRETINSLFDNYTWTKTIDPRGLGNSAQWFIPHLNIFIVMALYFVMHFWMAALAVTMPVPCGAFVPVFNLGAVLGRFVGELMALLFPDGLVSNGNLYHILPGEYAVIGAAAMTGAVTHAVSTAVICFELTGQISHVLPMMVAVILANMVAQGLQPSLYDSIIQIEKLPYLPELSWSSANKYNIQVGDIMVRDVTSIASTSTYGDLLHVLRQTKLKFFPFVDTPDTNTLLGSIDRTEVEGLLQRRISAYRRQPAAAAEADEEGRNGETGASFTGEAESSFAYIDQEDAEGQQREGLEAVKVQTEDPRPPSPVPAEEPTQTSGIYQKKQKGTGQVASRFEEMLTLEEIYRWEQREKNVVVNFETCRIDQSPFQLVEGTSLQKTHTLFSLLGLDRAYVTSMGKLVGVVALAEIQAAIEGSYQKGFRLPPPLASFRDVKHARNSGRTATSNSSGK
Method in brief: (§1)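 CLC-0 mutants in the C212S background were transfected into HEK293 cells with lipofectamine and recorded 1–3 d later as excised inside-out patches. Both sides held 130 mM NaCl, 5 mM MgCl2, 10 mM HEPES and 1 mM EGTA, pH 7.4. CPA was perfused continuously onto the cytoplasmic face. Steady-state current over the last 10 ms was normalized to bracketing blocker-free controls and fitted to a Langmuir function for K1/2. Values are mean ± SEM of ~4–6 patches.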

[2] = molecular target: T2, CLC-0 E166C/K519M mutant (E127/K519M) (Torpedo marmorata, UniProt P21564, C212S/E166C/K519M); type: cell-based; conditions: for IC50: read-out: Apparent affinity (K1/2)
T2 sequence (P21564 1-805 E166C/C212S/K519M): T1 sequence (P21564 1-805 E127Q/E166C/C212S/K519E) with Q127E, E519M
Method in brief: as §1

O=C(O)COc1ccc(Cl)cc1 [CPA, p-chlorophenoxy acetate]
IC50 ([1]; −40 mV): 586 ± 52 µM
IC50 ([1]; −60 mV): 327 ± 24 µM
IC50 ([1]; −80 mV): 198 ± 14 µM
IC50 ([1]; −100 mV): 123 ± 9 µM
IC50 ([1]; −120 mV): 87 ± 6 µM
IC50 ([1]; −140 mV): 62 ± 5 µM
IC50 ([1]; −160 mV): 44 ± 5 µM
IC50 ([2]; −40 mV): 378 ± 7 µM
IC50 ([2]; −60 mV): 271 ± 5 µM
IC50 ([2]; −80 mV): 194 ± 4 µM
IC50 ([2]; −100 mV): 141 ± 5 µM
IC50 ([2]; −120 mV): 98 ± 4 µM
IC50 ([2]; −140 mV): 69 ± 4 µM
IC50 ([2]; −160 mV): 51 ± 4 µM
apparent koff ([2]; −160 mV): 10.5 s⁻¹
apparent kon ([2]; −160 mV): 170000 M⁻¹ s⁻¹
